What was measured:
Conditions in all cases: read-out: pA2 (converted)
[1] = biological target: T1, Muscarinic acetylcholine receptor M3 (Cavia porcellus, UniProt Q8VH26); assay: (§1) Antagonist potency against carbachol induced contractions of isolated guinea pig ileum Muscarinic acetylcholine receptor; assay type: functional, tissue-based
[2] = biological target: Muscarinic acetylcholine receptor M2 (Cavia porcellus); assay: Antagonist potency against muscarinic receptors was assed by antagonism of carbachol induced inhibition of electrically stimulated guinea pig atria
[3] = biological target: Muscarinic acetylcholine receptor M2 (Cavia porcellus); assay: Antagonist potency against carbachol induced inhibition of electrically stimulated guinea pig atria Muscarinic acetylcholine receptor
[4] = biological target: T1, Muscarinic acetylcholine receptor M3; assay: as §1; assay type: functional, tissue-based; remark: listed apart in the source
Summary of the method: (§2)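 Mounted in PSS at 37 °C with isotonic recording and 30 min equilibration. Carbachol curves (0.01-10 μM) were run at 30-min intervals, the second serving as control. A repeat curve followed 30 min antagonist incubation. pA2 came from Schild plots constrained to slope -1.0, using three antagonist concentrations each tested ≥5 times.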

[5] = biological target: Muscarinic acetylcholine receptor M2 (Cavia porcellus); assay: Antagonist potency against carbachol induced inhibition of electrically stimulated guinea pig atria Muscarinic acetylcholine receptor; remark: listed apart in the source
[6] = biological target: Muscarinic acetylcholine receptor M2 (Cavia porcellus); assay: as above; remark: listed apart in the source
[7] = biological target: T1, Muscarinic acetylcholine receptor M3; assay: Antagonist potency against carbachol induced contractions of isolated guinea pig ileum Muscarinic acetylcholine receptor; Inactive up to 10 uM; assay type: functional, tissue-based; summary of the method: as §2

T1 sequence (Q8VH26 whole entry): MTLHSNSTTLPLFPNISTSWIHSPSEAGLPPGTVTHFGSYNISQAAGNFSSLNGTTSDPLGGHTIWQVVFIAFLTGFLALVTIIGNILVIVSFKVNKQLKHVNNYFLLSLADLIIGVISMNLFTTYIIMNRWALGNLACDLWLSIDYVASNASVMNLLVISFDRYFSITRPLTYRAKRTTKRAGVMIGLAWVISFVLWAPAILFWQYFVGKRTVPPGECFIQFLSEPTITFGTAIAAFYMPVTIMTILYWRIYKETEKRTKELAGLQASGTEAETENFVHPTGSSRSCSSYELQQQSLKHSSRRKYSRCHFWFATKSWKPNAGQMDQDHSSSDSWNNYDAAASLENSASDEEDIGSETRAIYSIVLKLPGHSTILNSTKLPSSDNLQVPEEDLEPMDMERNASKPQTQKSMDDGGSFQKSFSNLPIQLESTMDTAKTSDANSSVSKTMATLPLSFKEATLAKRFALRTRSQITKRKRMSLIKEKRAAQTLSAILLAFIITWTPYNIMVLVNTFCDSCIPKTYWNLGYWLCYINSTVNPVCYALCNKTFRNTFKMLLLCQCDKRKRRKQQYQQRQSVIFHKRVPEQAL

Compound | Kb [3] [nM] | Kb [4] [nM] | also measured
COc1ccccc1CNCCCCCCN(C)CCCCCCCCN(C)CCCCCCNCc1ccccc1OC | – | – | Kb [1]: 417 nM; Kb [2]: 10.2 nM
Fc1ccc(CNCCCCCCNCCCCCCCCNCCCCCCNCc2ccc(F)cc2)cc1 | 129 | 2400 | –
O=[N+]([O-])c1ccc(CNCCCCCCNCCCCCCCCNCCCCCCNCc2ccc([N+](=O)[O-])cc2)cc1 | 95.5 | 1320 | –
COc1ccccc1CNCCCCCCNCCCCCCCCCCCNCCCCCCNCc1ccccc1OC | 37.2 | 2290 | –
COc1ccccc1CN(C)CCCCCCNCCCCCCCCNCCCCCCN(C)Cc1ccccc1OC | – | – | Kb [1]: > 10000 nM; Kb [2]: 166 nM
Cc1ccccc1CNCCCCCCNCCCCCCCCNCCCCCCNCc1ccccc1C | 58.9 | 2000 | –
c1cncc(CNCCCCCCNCCCCCCCCNCCCCCCNCc2cccnc2)c1 | – | – | Kb [1]: 4900 nM; Kb [2]: 288 nM
c1ccc(CNCCCCCCNCCCCCCCCNCCCCCCNCc2ccccn2)nc1 | – | – | Kb [1]: 3310 nM; Kb [2]: 53.7 nM
COc1ccc(CNCCCCCCNCCCCCCCCNCCCCCCNCc2ccc(OC)cc2)cc1 | 141 | 2750 | –
Cc1ccc(CNCCCCCCNCCCCCCCCNCCCCCCNCc2ccc(C)o2)o1 | – | – | Kb [1]: 708 nM; Kb [2]: 8.91 nM
COc1ccccc1CN(C)CCCCCCN(C)CCCCCCCCN(C)CCCCCCN(C)Cc1ccccc1OC | – | – | Kb [2]: 162 nM; Kb [7]: > 10000 nM
COc1cccc(CNCCCCCCNCCCCCCCCNCCCCCCNCc2cccc(OC)c2)c1 | 151 | 3890 | –
COc1ccccc1CNCCCCCCNCCCCCCCCNCCCCCCNCc1ccccc1OC [METHOCTRAMINE] | – | 832 | –

Now from value to compound, other results behind:

Kb [3] [nM] | Kb [4] [nM] | Compound | also measured
66.1 | 2820 | Clc1ccccc1CNCCCCCCNCCCCCCCCNCCCCCCNCc1ccccc1Cl | –
– | 851 | c1coc(CNCCCCCCNCCCCCCCCNCCCCCCNCc2ccco2)c1 | Kb [5]: 9.12 nM
83.2 | 2190 | c1ccc(CNCCCCCCNCCCCCCCCNCCCCCCNCc2ccccc2)cc1 | –
– | 1410 | COc1ccccc1CNCCCCCCNCCCCCCCCCCCCCCNCCCCCCNCc1ccccc1OC | –
166 | 2340 | Cc1ccc(CNCCCCCCNCCCCCCCCNCCCCCCNCc2ccc(C)cc2)cc1 | –
– | 2290 | Clc1cccc(CNCCCCCCNCCCCCCCCNCCCCCCNCc2cccc(Cl)c2)c1 | Kb [6]: 186 nM
162 | 2450 | COc1ccccc1CNCCCCCNCCCCCCCCNCCCCCNCc1ccccc1OC | –
95.5 | 1230 | COc1ccccc1CNCCCCCCNCCCCCCCCCCCCCNCCCCCCNCc1ccccc1OC | –
26.9 | 589 | CSc1ccccc1CNCCCCCCNCCCCCCCCNCCCCCCNCc1ccccc1SC | –
178 | 2340 | Clc1ccc(CNCCCCCCNCCCCCCCCNCCCCCCNCc2ccc(Cl)cc2)cc1 | –
27.5 | 646 | COc1ccccc1CNCCCCCCCNCCCCCCCCNCCCCCCCNCc1ccccc1OC | –
